# Laboratory results from ChEMBL document CHEMBL1122310, “Synthesis of exo-3-phenylbicyclo[3.2.1]oct-3-en-2-amine and related compounds as potential analgesics” (1983).
# “And” between values parts separate entries of the source, which are not always exact repeats. Equal values may be shown once.
# What was measured:
# Format in all cases: functional
# Rattus norvegicus [1] = assay: Behavioral stimulant activity in rat by peroral administration; Inactive
# Rattus norvegicus [2] = organism: Rattus norvegicus; assay: Antinociceptive activity by measuring in flamed paw pressure threshold in rat
# Summary of the method: (§1)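 ED50 determination: six animals per dose group, each dose tested on two or three separate occasions. Pooled data (total dose groups of 12 or 18 animals) analysed by regression to give ED50. Inflamed-paw pressure test in rats; acetylcholine-induced writhing in mice. Doses for the rat paw test given po.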
# Rattus norvegicus [3] = assay: Behavioral stimulant activity in rat by sc administration; Slight to moderate CNS stimulation
# Mus musculus = organism: Mus musculus; assay: Antinociceptive activity by measuring inhibition of acetylcholine writhing in mouse; summary of the method: as §1
# Rattus norvegicus [4] = assay: Behavioral stimulant activity in rat by sc administration; Moderate CNS stimulation
# Rattus norvegicus [5] = assay: Behavioral stimulant activity in rat by sc administration; Marked CNS stimulation
# Rattus norvegicus [6] = assay: Behavioral stimulant activity in rat by sc administration; Marked CNS activity
Structure (SMILES),Dose (Rattus norvegicus [1]) [mg/kg],ED50 (Rattus norvegicus [2]) [mg/kg],Dose (Rattus norvegicus [3]) [mg/kg],ED50 (Mus musculus) [mg/kg],Dose (Rattus norvegicus [4]) [mg/kg],Dose (Rattus norvegicus [5]),Dose (Rattus norvegicus [6]) [mg/kg]
C1=C(c2ccccc2)[C@@H](NCCc2ccccc2)C2CCC1C2 (some centres not stated),50,> 30,–,–,–,–,–
CN(CC1CC1)[C@@H]1C(c2ccccc2)=CC2CCC1C2 (some centres not stated),–,> 30,50,–,–,–,–
COCCN(C)[C@@H]1C(c2ccccc2)=CC2CCC1C2 (some centres not stated),25,> 30,–,–,–,–,–
C=CCN[C@@H]1C(c2ccccc2)=CC2CCC1C2 (some centres not stated),–,11,–,13.7,50,–,–
CCN(CC)[C@@H]1C(c2ccccc2)=CC2CCC1C2 (some centres not stated),–,> 30,25,2.4,–,–,–
C1=C(c2ccccc2)[C@@H](N2CCCC2)C2CCC1C2 (some centres not stated),–,15.7,–,19,–,25 mg/kg and 50 mg/kg,–
CN[C@@H]1C(c2ccccc2)=CC2CCC1C2 (some centres not stated),–,13.4,–,4,–,–,–
CN(C)[C@@H]1C(c2ccccc2)=CC2CCC1C2 (some centres not stated),–,2.9,–,3.9,–,50 mg/kg,–
CCCN(C)[C@@H]1C(c2ccccc2)=CC2CCC1C2 (some centres not stated),25,> 30,–,–,–,–,–
COc1cccc(C2=CC3CCC(C3)[C@@H]2N(C)C)c1 (some centres not stated),–,7.8,–,34.4,–,50 mg/kg,–
CCN(C)[C@@H]1C(c2cccc(O)c2)=CC2CCC1C2 (some centres not stated),25,> 30,–,–,–,–,–
CC(C)N(C)[C@@H]1C(c2ccccc2)=CC2CCC1C2 (some centres not stated),25,> 30,–,–,–,–,–
C=CCN(C)[C@@H]1C(c2ccccc2)=CC2CCC1C2 (some centres not stated),25,> 30,–,–,–,–,–
CCN(C)[C@@H]1C(c2ccccc2)=CC2CCC1C2 (some centres not stated),–,1.4,–,11.8,–,25 mg/kg,–
C1=C(c2ccccc2)[C@@H](NCC2CCCO2)C2CCC1C2 (some centres not stated),50,> 30,–,> 30,–,–,–
COCCN[C@@H]1C(c2ccccc2)=CC2CCC1C2 (some centres not stated),–,–,–,27.7,–,–,–
C1=C(c2ccccc2)[C@@H](NCC2CC2)C2CCC1C2 (some centres not stated),25,> 30,–,4.1,–,–,–
CCCN[C@@H]1C(c2ccccc2)=CC2CCC1C2 (some centres not stated),–,> 30,25,–,–,–,–
CC(C)N[C@@H]1C(c2ccccc2)=CC2CCC1C2 (some centres not stated),–,> 30,–,15.4,–,–,–
CN(C)CCN(C)[C@@H]1C(c2ccccc2)=CC2CCC1C2 (some centres not stated),25,> 30,–,–,–,–,–
CN(C)CCN[C@@H]1C(c2ccccc2)=CC2CCC1C2 (some centres not stated),50,18.1,–,31,–,–,–
CCN[C@@H]1C(c2ccccc2)=CC2CCC1C2 (some centres not stated),–,3.1,25,15.6,–,50 mg/kg,–
CCN(C)[C@@H]1C(c2cccc(OC)c2)=CC2CCC1C2 (some centres not stated),–,10.4,–,30.6,–,–,–
N[C@@H]1C(c2ccccc2)=CC2CCC1C2 (some centres not stated),25,> 10,–,8.3,–,–,25
CC(N)Cc1ccccc1 (configuration not stated) [AMPHETAMINE],–,2.1,6.25,1.6,–,12.5 mg/kg,–
COc1ccc2c3c1O[C@H]1[C@@H](O)C=C[C@H]4[C@@H](C2)N(C)CC[C@@]341 [CODEINE],50,5.7,–,10.3,–,–,–
